High-throughput results deposited in PubChem BioAssay by several laboratories.
Shown are actives, neighbours in structure and some others; about 3.1% of the full set was active somewhere.
RAM inhibit – blocks the yeast RAM network | inhibition, % at 50 µM | S. cerevisiae dse1pr::URA3 reporter, 5-FOA growth OD615, 2 d; analog-sensitive cbk1-as2 kinase mutant strain | 190,000 tested, 1.8% active;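 active = inhibition above a set limit, 3 SD over mean compound inhibition, cut at about 8.4% in these data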;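 note: inhibition rescues growth on 5-FOA so higher OD means more RAM inhibition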
INS promoter inh – TRM-6 insulin promoter activity inhibition; inhibition, % at 2 µM; TRM-6 cells, insulin promoter-eGFP reporter, imaging; reporter expression induced with tamoxifen; 130,000 tested, 0.9% active;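 active = inhibition above the mean plus 3 SD, with well images judged a real hit on visual review, cut at about 60% in these data, passing the limit was not always enough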
Ins promoter up – MIN6 insulin promoter up-regulation | MIN6 insulin promoter-GFP reporter, high-content imaging; stronger effect = higher value | z-score at 5 µM | 190,000 tested, 0.3% active | AID 1625;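 active = z-score above 3 at 5 µM with at least 500 cells counted in the well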
BB579 growth dn – reduces growth of yeast BB579 in restrictive medium; AID 804; inhibition, % at 10 µM; S. cerevisiae BB579 growth, OD615, 48 h; 140,000 tested, 0.51% active;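 active = inhibition above a set limit, 3 SD over the mean compound inhibition, cut at about 44% in these data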
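Assay system: S. cerevisiae DeaD strain BB579 yeast. Medium: CSMM-D restrictive synthetic medium containing dextrose (glucose). Times: 4 h cell preincubation, 48 h compound exposure, 30 °C humidified. Signal: OD615 turbidity measurement. Benchmarks: positive control amphotericin B 10 µg/mL.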
Yeast lifespan up – extends the lifespan of yeast | 130,000 tested, 0.68% active | S. cerevisiae growth with nicotinamide, OD615; deaD strain in restrictive glucose medium | inhibition of the nicotinamide effect, % at 10 µM;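 active = inhibition above a set limit, placed 3 SD over the median of all compounds, cut at about 26% in these data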
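Test system – modified budding yeast, DeaD strain · Compound – single dose 10 µM compound, 0.25% DMSO · Times – culture preincubation 4 h, compound exposure 48 h, both 30 °C · Detection – optical density (absorbance) at 615 nm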
Large screens that a line does not name were inactive.

COc1ccc(-c2c(C#N)c(C)nc3c2C(=O)c2ccccc2-3)cc1	INS promoter inh 89.5
CCN1CCN(CC(=O)N/N=C/c2ccc(F)cc2F)CC1	none
CN(C)c1ccc(/C=C(\Cl)c2nc3ccccc3s2)cc1	RAM inhibit 8.6
Cc1cccc2cc(CNCC3CCCO3)c(Cl)nc12 (configuration not stated)	none (no result: Ins promoter up, BB579 growth dn, Yeast lifespan up)
CCCC(c1nnnn1C(C)(C)C)N1CCN(C(=O)c2ccco2)CC1 (configuration not stated)	none (no result: INS promoter inh, BB579 growth dn, Yeast lifespan up)
Cc1ccc2c(c1)c(Sc1ccccc1)c(CC(=O)O)n2C	Yeast lifespan up 27
CCCCC[C@H](O)/C=C/[C@H]1C=CC(=O)[C@@H]1C/C=C\CCCC(=O)O	none (no result: Ins promoter up)
CCOc1cccc(C2C(C#N)=C(N)Oc3cc(C)oc(=O)c32)c1OCC (configuration not stated)	INS promoter inh 82
COc1ccc(C2CC3(CC(C)(C)NC(=S)N3)Oc3cc(O)cc(C)c32)cc1 (configuration not stated)	RAM inhibit 9.7
FC(F)(F)c1cc(-c2cccs2)nc2cc(-c3cccs3)nn12	none (no result: RAM inhibit, INS promoter inh, BB579 growth dn, Yeast lifespan up)
Cc1cccnc1NC(=S)Nc1ccc(Br)cc1Cl	RAM inhibit 8.5 (no result: INS promoter inh, BB579 growth dn, Yeast lifespan up)
Cc1ccc(OCC(=O)N2CCCCCC2)c(C)c1	none
CSc1cccc(NC(=O)C2(S(=O)(=O)c3ccc(C)cc3)CC2)c1	none (no result: BB579 growth dn, Yeast lifespan up)
CCOC(=O)C1(C)C=C(Nc2ccccc2)C(=O)N1c1ccccc1 (configuration not stated)	INS promoter inh 71 (no result: BB579 growth dn, Yeast lifespan up)
COC(=O)c1ccc(/C(O)=C(\C#N)c2nc3ccccc3s2)cc1	Yeast lifespan up 31.4 (no result: INS promoter inh)
Cc1ccc(/C=C/C(=O)Nc2nnc(SCc3ccc(C#N)cc3)s2)o1	none
CCN(CC)S(=O)(=O)c1cc(NS(=O)(=O)c2cccc(Cl)c2)ccc1C	none
COc1ccc(C(=O)NNC(=O)CCn2nnc(-c3ccc(C)cc3)n2)cc1OC	RAM inhibit 9.2 (no result: BB579 growth dn, Yeast lifespan up)
COc1ccc2[nH]c(=O)c(CN(Cc3cccs3)C(=S)Nc3cccc(C)c3)cc2c1	RAM inhibit 10
O=c1c2ccccc2n(Cc2cccc(F)c2)c(=O)n1C1CCCC1	RAM inhibit 9.3 (no result: INS promoter inh)
COc1cccc(CN(CC2CCCO2)S(=O)(=O)c2ccc(S(=O)(=O)NCC3CCCO3)cc2)c1OC (configuration not stated)	none (no result: Ins promoter up)
Cc1cc(C)n(/C(=C/N(C)C)C(=O)c2ccccc2)n1	none (no result: INS promoter inh, BB579 growth dn, Yeast lifespan up)
CC(=O)NC(=S)Nc1ccc(NC(=O)COc2ccc(Cl)cc2)cc1	none (no result: Ins promoter up)
O=c1c2ccccc2c(/C=N/c2ncn[nH]2)c(O)n1Cc1ccccc1	INS promoter inh 71
CC(=O)c1ccc(NC(=O)c2cnn3c(C(F)F)cc(C4CC4)nc23)cc1	none (no result: RAM inhibit, Ins promoter up, BB579 growth dn, Yeast lifespan up)
CCOc1ccc(/C=N/NC(=O)c2nnn(-c3nonc3N)c2-c2ccc(OCC)cc2)cc1	RAM inhibit 9.4
CCOC(=O)c1c(NC(=O)CSc2nnc(-c3ccccc3)o2)sc(C(C)=O)c1C	none
O=C(CCl)Nc1cccc2ncccc12	Ins promoter up 4
COC(=O)c1ccc(NC(=O)CSC2=NC(=O)C(c3ccccc3)C(=O)N2)cc1 (configuration not stated)	none
COc1cc(-c2nnc(SCC(=O)c3ccc(C)cc3)o2)cc(OC)c1OC	none
Cc1cc(Br)cn2ccnc12	none (no result: INS promoter inh)
CC(=O)Nc1ccc(/C(C)=N/Nc2nc(Nc3cccc4ccccc34)nc(N3CCOCC3)n2)cc1	none
Cc1sc2ncnc(NCC3CCCO3)c2c1C (configuration not stated)	none
Cc1nn(C)c(C)c1/C=C/C(=O)c1ccc(Cl)cc1Cl	none (no result: BB579 growth dn, Yeast lifespan up)
Cc1ccc(C)c2c1cc(C)c1nnc(SCC(=O)c3cccs3)n12	RAM inhibit 11
COc1ccc(OC)c(C2=NOC(C(=O)NCC3CCCO3)C2)c1 (configuration not stated)	Ins promoter up 3.7 (no result: INS promoter inh)
COc1ccc(/C=C/C(=O)OCC(=O)c2ccc3c(c2)NC(=O)CO3)cc1	none (no result: RAM inhibit, INS promoter inh, BB579 growth dn, Yeast lifespan up)
O=c1oc2ccccc2cc1-c1cn2cccnc2n1	BB579 growth dn 53 (no result: INS promoter inh)
CCOC(=O)CN1C(=O)N[C@@H](c2ccccc2)C(C(C)=O)=C1C	INS promoter inh 60 (no result: Ins promoter up)
Cc1cc2ccc(C)c(C)c2nc1SCC(=O)c1cccs1	RAM inhibit 8.6
O=C(COc1ccccc1)NNC1=NS(=O)(=O)c2ccccc21	none (no result: INS promoter inh, BB579 growth dn, Yeast lifespan up)
Cc1ccc(NC(=O)Cn2cc(C(F)(F)F)cc(Cl)c2=O)cc1Cl	none (no result: INS promoter inh, BB579 growth dn, Yeast lifespan up)
CCOC(=O)c1nnn(-c2nonc2N)c1CN1CCc2ccccc2C1	Yeast lifespan up 62 (no result: Ins promoter up)
COc1cccc(C(=O)/C=C/c2ccc(SC)cc2)c1	RAM inhibit 9.2 (no result: INS promoter inh)
O=C(CSc1nnc(NC(=O)Cc2ccc(F)cc2)s1)NCc1ccco1	INS promoter inh 92 (no result: BB579 growth dn, Yeast lifespan up)
Nc1nnc(N)c2ccccc12	none (no result: BB579 growth dn, Yeast lifespan up)
O=S1(=O)CC2N=C(N(Cc3ccc(F)cc3Cl)c3ccccc3F)SC2C1 (configuration not stated)	none (no result: INS promoter inh)
O=C(NCC1CCCO1)c1c(O)c2ccccc2[nH]c1=O (configuration not stated)	Yeast lifespan up 57
Cc1cc(C)c(S(=O)(=O)Nc2ccc(O)cc2)c(C)c1	none
CC(C)C(=O)NC(c1ccco1)c1ccc2cccnc2c1O (configuration not stated)	none
Cc1ccc(-n2c(=O)[nH]c3c(C(N)=O)nc(CC(C)C)nc32)cc1	INS promoter inh 93
CCOC(=O)c1c(NC(=O)CSc2nc3ccccc3o2)sc(C(C)=O)c1C	RAM inhibit 9.2
CC(=O)c1c(C)oc2ccc(N(C(=O)C3CCCCC3)S(=O)(=O)c3cc([N+](=O)[O-])ccc3C)cc12	RAM inhibit 9.7 (no result: INS promoter inh)
COC(=O)COc1cccc(/C=N/NC(=O)CCSc2ccccc2)c1	none (no result: BB579 growth dn, Yeast lifespan up)
Cc1cc(C)n(-c2nc3c(c(=O)n(C)c(=O)n3C)n2CC(O)COc2ccccc2C)n1 (configuration not stated)	INS promoter inh 76.9 (no result: RAM inhibit, Ins promoter up, BB579 growth dn, Yeast lifespan up)
COc1cccc(C(=O)N2CCOCC2)c1	INS promoter inh 65.0 (no result: BB579 growth dn, Yeast lifespan up)
CCOC(=O)c1c(CN(C)C)n(-c2ccccc2)c2cc(Br)c(OC)cc12	Yeast lifespan up 26.0
COc1ccc(-c2nc(NC(=O)c3ccc(OCC(=O)N4CCOCC4)c(OC)c3)sc2C)cc1	RAM inhibit 9.0
CSc1ccc(/C=C/C(=O)c2ccc(NC(=O)C(C)C)cc2)cc1	RAM inhibit 10 (no result: INS promoter inh)
O=[N+]([O-])c1cc(/C=N/O)ccc1Sc1ccccc1	BB579 growth dn 79
COC(=O)c1ccc(/C=C/C(=O)c2cccc(OC)c2)cc1	none
CC1Cn2c(nnc2-c2cccc(Cl)c2)S1 (configuration not stated)	none (no result: INS promoter inh)
CCc1ccc(N2CCN(C(=O)N3CCOCC3)CC2)cc1	none (no result: INS promoter inh, BB579 growth dn, Yeast lifespan up)
O=[N+]([O-])c1ccc(N=Nc2ccc(O)cc2O)cc1	BB579 growth dn 83
CCOc1ccc2[nH]c3c(N4CCN(c5ccccn5)CC4)ncnc3c2c1	INS promoter inh 87.5 (no result: Ins promoter up)
O=C(NNS(=O)(=O)c1ccccc1)C1CC(c2cccnc2)=NO1 (configuration not stated)	none (no result: INS promoter inh, BB579 growth dn, Yeast lifespan up)
O=C(Nc1ccc([N+](=O)[O-])cc1)Nc1nc(-c2ccc(Cl)s2)cs1	INS promoter inh 77.8
